# Source: PubChem (several laboratories)
# Only a selection was taken, and hits are over-represented in it overall.
# N-glyco inh: increase of ERlucT glycosylation luciferase signal, primary screen, N-linked glycosylation inhibitor project, D54 ERlucT cells, luminescence, set 2. D54 ERlucT glycosylation luciferase reporter, 24 h; percent of 100 nM tunicamycin response. reporter increase, % at 12.5 µM. 0.23% of 360,000 active;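 active means mean luciferase reporter signal, scaled so untreated is 0 and the glycosylation-blocking control 100, at or above a set limit in every replicate; inconclusive means mean reaches the limit but not every replicate does; inactive means mean below the limit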;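 further: luciferase carries N-glycosylation sites so blocking glycosylation raises the light; 0% = median of neutral control wells and 100% = median of 100 nM tunicamycin wells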
# ALR H2O2 inh: inhibitors of human ALR sulfhydryl oxidase, primary screen, biochemical, H2O2 detection, HRP-luminol luminescence, single point; inhibition, % (test concentration not listed); AID 485317, 2010; FAD-linked sulfhydryl oxidase ALR (Homo sapiens), P55789; purified ALR, DTT oxidation; 3.8% of 290,000 active;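 active means mean replicate inhibition above about 79%, with every replicate also reaching it, limit read from the data; inconclusive means only one of the two criteria met; inactive means mean below limit and not every replicate reaching it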
# Target sequence (P55789 whole entry, looked up): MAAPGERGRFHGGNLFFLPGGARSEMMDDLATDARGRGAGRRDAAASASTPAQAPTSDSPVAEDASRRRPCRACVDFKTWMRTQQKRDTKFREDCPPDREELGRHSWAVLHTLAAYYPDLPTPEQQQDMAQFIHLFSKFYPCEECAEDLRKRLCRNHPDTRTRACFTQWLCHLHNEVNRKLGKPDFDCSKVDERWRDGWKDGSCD
# T cell modulator: modulators of CD8 T cell-vesicle binding, primary screen, mouse 2C CD8+ T cells, flow cytometry; 2C CD8+ T cell-vesicle binding; stronger effect = lower value; response (vesicle binding), % at 7 µM; 0.068% of 330,000 active;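 active means response, share of CD8 T cells binding vesicles, and their 90th percentile fluorescence all below set limits, cut at about 80% in these data, passing the limit was not always enough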;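 further: values below 100% mean blocked vesicle binding to the CD8+ T cells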
#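 Also added: QL9-peptide-loaded Drosophila micro-vesicles bearing Ld, ICAM-1 and B7-1; Test system: purified 2C TCR transgenic mouse naive CD8+ T cells; Measured by: cytometric PE anti-B7-1 and Alexa647 anti-CD8 signals after 1% paraformaldehyde fixation; Timing: binding step 1.5 h, 37 °C, antibody labelling 20 min, ice.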
# The depositor's hits bear a star; i = inactive; ? = inconclusive; . = not tested or not shown.
SMILES,N-glyco inh,ALR H2O2 inh,T cell modulator
O=C(COc1ccccc1)N1CCN=C1c1ccccc1,-1,.,574
COC(=O)c1cc([N+](=O)[O-])c(-n2ccnc2)c([N+](=O)[O-])c1,1,9,130
FC(F)(F)c1cc(Cl)c2nc(-c3ccc(Cl)cc3)c(Cc3ccccc3)n2c1,-4,.,.
Cc1ccc(S(=O)(=O)NC(Cc2ccccc2)C(=O)NN)cc1 (configuration not stated),0,-7,150
Cc1cccc(NC(=O)C2CCCN(c3ncnc4c3nc3n4CCCCC3)C2)n1 (configuration not stated),2,-9,353
CCOC(=O)C1CCCN(C(=O)c2cncc(Br)c2)CC1 (configuration not stated),2,.,.
COC(=O)/C=C/S(=O)(=O)c1ccc(NC(C)=O)cc1,-2,98*,222
CCSC1=NCCN1C(=O)Cc1ccc(-c2ccccc2)cc1,0,-5,191
OCc1cc(-c2ccc(Cl)c(Cl)c2)on1,-2,-7,511
Cc1ccc2c(c1)c1c(n2C)-c2[nH]ncc2CC1,7,94*,292
COc1ccccc1C1CC(=O)NC(SCC(=O)Nc2ccccc2)=C1C#N (configuration not stated),-2,.,264
COc1cc(/C=C(\NC(=O)c2cc(OC)c(OC)c(OC)c2)C(=O)NC(C(=O)O)c2ccccc2)cc(OC)c1OC (configuration not stated),2,-1,340
O=C(COc1ccccc1)N1CCN=C1SCc1ccc(F)cc1,2,98*,162
NC(=S)Nc1ccc2cn[nH]c2c1,0,.,138
CCN(CC)c1ccc(Nc2nc(Cl)ncc2Br)cc1,-2,99*,264
CCN(CC)c1ccc(-n2c(O)c(C=C3N=c4ccccc4=N3)sc2=S)cc1,3,-11,288
CCCn1c(NC(=O)c2ccc([N+](=O)[O-])o2)nc2ccccc21,9,-35,275
O=C(c1ccccc1-c1ncc[nH]1)N1CCCC(Nc2ccc(F)cc2)C1 (configuration not stated),0,99*,452
CC(=O)N1CCN(c2ccc(NCc3ccc(C)s3)cc2)CC1,2,99*,535
Nc1cc(S(=O)(=O)Nc2ccccc2Cl)ccc1N1CCCC1,-2,99*,125
O=C(O)CNC(=O)/C(=C\c1ccco1)NC(=O)c1ccco1,1,-27,162
O=C(O)c1ccc(N/N=C/c2cc(Br)cs2)cc1,-18,98*,201
Cc1cc(Nc2ccc(Cl)cc2)n(-c2ccccc2)n1,-3,98*,245
O=C(CSC1=NNC(c2ccccn2)S1)Nc1cccc(Cl)c1 (configuration not stated),8,70,341
COc1ccccc1CNS(=O)(=O)c1cc2c3c(c1)CCN3C(=O)CC2,2,1,376
SMILES,N-glyco inh,ALR H2O2 inh,T cell modulator
COc1cc(NC(=O)CSc2c3c(nc4ccccc24)CCC3)cc(OC)c1OC,-2,98*,189
O=c1[nH]c2ccccc2nc1-c1c[nH]c2ccccc12,0,3,195
CCCOC1CCCN(C(=O)CCc2nnc(CCCCc3ccccc3)o2)C1 (configuration not stated),-4,-3,406
CCCc1ccc2ccc3ccccc3c2n1,-1,.,.
N=C(N)SCc1ccccc1Cl,8,100*,366
Cc1ccc(S(=O)(=O)N2CCC(C(=O)Nc3cc(C(F)(F)F)ccc3N3CCOCC3)CC2)cc1C,-2,1,48*
O=C1OC(c2ccccc2)(c2ccccc2)c2ccsc21,-1,.,.
CC(C)(C)C(=O)N1CCN(S(=O)(=O)c2ccc3c(c2)OCCCO3)CC1,-1,-12,352
CC(C)(C)OC(=O)NCc1n[nH]c(=S)n1C1CC1,0,86*,242
CCN(CC(=O)Nc1ccc(NC(C)=O)cc1)C(=O)CSCC(=O)Nc1ccc(C)cc1,0,62,303
CC(=O)Nc1cccc(-c2csc(NCc3ccccc3)n2)c1,-2,67,559
COc1cccc(C2C(C(=O)c3cc4cccc(OC)c4o3)=C(O)C(=O)N2c2cc(C)on2)c1OC (configuration not stated),0,9,177
COC(=O)c1sccc1NC(=O)c1ccccc1C(=O)O,1,3,272
CN(C(=O)CSc1nc(O)cc(=O)n1-c1ccccc1F)c1ccccc1,2,-1,367
CCCCC(CC)CNC(=O)CC1Nc2c3ccccc3nc(=S)n2C1=O (configuration not stated),1,-2,289
CC(=O)Nc1cccc(OCC(O)Cn2cnc3ccccc32)c1 (configuration not stated),0,100*,445
CCn1c2ccccc2c2cc(NC(=O)C(C)C)ccc21,6,1,380
CCn1c(CN2CCN(c3ccc(Cl)cc3)CC2)nc2ccccc21,5,96*,790
C/C(=N/NC(=O)c1cc(C)[nH]n1)c1ccco1,-2,13,327
COc1ccc(C(=O)CCC(=O)N2CCN(c3ccc(N4CCOCC4)nn3)CC2)cc1,0,30,324
CCCCn1c(N)c(N(CC(C)C)C(=O)CC2CCCCC2)c(=O)[nH]c1=O,-3,-11,408
O=C(O)CSc1ncnc2nc[nH]c12,2,6,755
CCCN1CCCc2cc(CN(CCCN3CCOCC3)C(=O)Nc3ccc(OCC)cc3)ccc21,-4,99*,706
Cc1oc(-c2ccccc2Cl)nc1CS(=O)CC(=O)NCc1ccc2c(c1)OCO2 (configuration not stated),-1,82*,361
O=C(NCc1ccccc1)c1ccc(NC(=O)C2CCC2)cc1,0,.,.
SMILES,N-glyco inh,ALR H2O2 inh,T cell modulator
COc1ccc(S(=O)(=O)n2nc(-c3ccc(Cl)cc3)cc2N)cc1,7,-7,193
CCc1cccc(N(C(=O)c2csnn2)C(C(=O)NC2CCCC2)c2cccnc2)c1 (configuration not stated),2,-11,268
Oc1cc(O)cc(-c2cc3ccc(O)cc3o2)c1,-9,99*,95
COc1ccccc1N1C(=O)CC(N2CCN(c3ccc(F)cc3)CC2)C1=O (configuration not stated),2,97*,295
Cc1[nH]nc(-c2ccc(O)cc2O)c1-c1ccc(Cl)cc1,-3,82*,485
C[C@H]1CN([C@@H](C)CO)C(=O)CCCn2cc(nn2)CO[C@@H]1CN(C)C(=O)Nc1ccccc1C(F)(F)F,3,.,.
O=C(c1ccsc1)N1CCCC(Nc2ccc(F)c(F)c2)C1 (configuration not stated),-1,57,593
CC(C)(C)OC(=O)CN1C(=O)NC2(CCCc3ccccc32)C1=O (configuration not stated),-1,-1,19
CC(=O)Nc1ccc(CN(C)c2c(C)nc3ccc(C(=O)NCCCn4ccnc4)cn23)cc1,3,.,.
Cc1ccc(C2c3[nH]c4ccccc4c3C[C@H]3C(=O)N(c4ccccc4C(=O)N4CCC(C(=O)O)CC4)C(=O)N23)cc1 (some centres not stated),0,16,240
CCn1c(=O)cc(OCC(=O)NCCCN2CC(C)CC(C)C2)c2ccccc21 (configuration not stated),13,-4,356
O=C(NCC1CCCO1)c1onc(CSc2ccccc2)c1C(=O)O (configuration not stated),1,1,558
CCOc1ccc(S(=O)(=O)N2CCOCC2)cc1NC(=O)CN1C(=O)NC(C)(C2CC2)C1=O (configuration not stated),-2,.,.
Cc1cccc(N=C(NO)c2nonc2N)c1,0,89*,245
O=C(Nc1ccc(Nc2ccccc2)cc1)c1ccco1,-2,92*,312
COc1ccc(C)cc1NC(=O)C1CCCCN1S(=O)(=O)c1ccccc1 (configuration not stated),-1,.,446
COc1ccccc1N1CCN(C(=O)C2CCCN(S(=O)(=O)c3ccc4c(c3)oc(=O)n4C)C2)CC1 (configuration not stated),-3,19,103
